Assays:
[1] = biological target: T1, Prostaglandin E2 receptor EP1 subtype (Mus musculus, UniProt P35375); assay: Displacement of [3H]PGE2 from mouse EP1 receptor expressed in CHO cells after 20 mins by scintillation counting; type: cell-based
T1 sequence (P35375 whole entry): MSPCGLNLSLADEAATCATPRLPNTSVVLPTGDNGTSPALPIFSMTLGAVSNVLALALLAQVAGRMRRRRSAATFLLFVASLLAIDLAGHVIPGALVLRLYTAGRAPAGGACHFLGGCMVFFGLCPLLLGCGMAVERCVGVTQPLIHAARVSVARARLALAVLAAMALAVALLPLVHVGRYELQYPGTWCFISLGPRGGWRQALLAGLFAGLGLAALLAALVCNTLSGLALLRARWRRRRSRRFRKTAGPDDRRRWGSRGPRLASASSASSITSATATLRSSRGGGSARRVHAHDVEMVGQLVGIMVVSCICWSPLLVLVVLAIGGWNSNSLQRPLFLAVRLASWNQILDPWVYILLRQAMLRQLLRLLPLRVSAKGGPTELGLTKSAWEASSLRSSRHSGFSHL

[2] = biological target: Prostaglandin E2 receptor EP2 subtype (Mus musculus, UniProt Q62053); assay: Displacement of [3H]PGE2 from mouse EP2 receptor expressed in CHO cells after 60 mins by scintillation counting; type: cell-based
Chain of Prostaglandin E2 receptor EP2 subtype (Mus musculus, UniProt Q62053) (Q62053 whole entry): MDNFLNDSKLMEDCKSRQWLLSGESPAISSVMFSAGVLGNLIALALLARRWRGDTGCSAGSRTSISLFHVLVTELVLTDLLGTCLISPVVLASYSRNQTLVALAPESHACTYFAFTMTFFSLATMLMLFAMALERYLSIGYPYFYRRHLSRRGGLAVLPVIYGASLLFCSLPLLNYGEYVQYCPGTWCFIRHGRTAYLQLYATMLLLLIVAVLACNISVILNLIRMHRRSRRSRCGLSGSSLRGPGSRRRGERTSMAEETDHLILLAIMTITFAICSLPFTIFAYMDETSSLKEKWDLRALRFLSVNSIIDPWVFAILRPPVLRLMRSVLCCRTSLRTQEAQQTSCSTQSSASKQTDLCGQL

[3] = biological target: T2, Prostaglandin E2 receptor EP3 subtype (Mus musculus, UniProt P30557); assay: Displacement of [3H]PGE2 from mouse EP3 receptor expressed in CHO cells after 60 mins by scintillation counting; type: cell-based
T2 sequence (P30557 whole entry): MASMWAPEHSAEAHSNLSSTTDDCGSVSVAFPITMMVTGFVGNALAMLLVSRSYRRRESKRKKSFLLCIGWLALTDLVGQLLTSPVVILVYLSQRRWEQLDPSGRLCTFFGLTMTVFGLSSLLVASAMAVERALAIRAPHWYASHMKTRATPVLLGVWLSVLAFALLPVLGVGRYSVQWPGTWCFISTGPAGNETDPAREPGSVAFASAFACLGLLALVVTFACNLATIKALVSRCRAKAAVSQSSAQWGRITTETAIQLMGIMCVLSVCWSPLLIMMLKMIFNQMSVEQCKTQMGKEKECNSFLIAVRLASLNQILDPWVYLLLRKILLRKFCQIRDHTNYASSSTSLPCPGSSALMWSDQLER

[4] = biological target: Prostaglandin E2 receptor EP4 subtype (Mus musculus, UniProt P32240); assay: Displacement of [3H]PGE2 from mouse EP4 receptor expressed in CHO cells after 60 mins by scintillation counting; type: cell-based
Chain of Prostaglandin E2 receptor EP4 subtype (Mus musculus, UniProt P32240) (P32240 whole entry): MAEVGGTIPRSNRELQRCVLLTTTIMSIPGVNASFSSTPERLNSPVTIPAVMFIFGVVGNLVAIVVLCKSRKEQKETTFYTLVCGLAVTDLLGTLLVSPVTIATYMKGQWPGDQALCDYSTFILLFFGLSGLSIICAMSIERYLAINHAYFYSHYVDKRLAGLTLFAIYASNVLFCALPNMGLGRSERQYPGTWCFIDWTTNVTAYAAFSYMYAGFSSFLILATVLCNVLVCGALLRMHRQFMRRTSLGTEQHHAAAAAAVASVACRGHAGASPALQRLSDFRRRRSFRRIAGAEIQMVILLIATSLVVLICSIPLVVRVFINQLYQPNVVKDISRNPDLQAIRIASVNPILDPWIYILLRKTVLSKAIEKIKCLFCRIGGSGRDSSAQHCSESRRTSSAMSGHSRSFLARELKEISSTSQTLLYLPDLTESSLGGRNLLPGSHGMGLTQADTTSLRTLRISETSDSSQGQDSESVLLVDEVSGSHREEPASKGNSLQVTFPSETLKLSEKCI

[5] = biological target: Prostaglandin E2 receptor EP2 subtype (Rattus norvegicus, UniProt Q62928); assay: Agonist activity at rat EP2 receptor expressed in CHO cells assessed as cAMP production after 10 mins by radioimmunoassay; type: functional, cell-based
Chain of Prostaglandin E2 receptor EP2 subtype (Rattus norvegicus, UniProt Q62928) (Q62928 whole entry): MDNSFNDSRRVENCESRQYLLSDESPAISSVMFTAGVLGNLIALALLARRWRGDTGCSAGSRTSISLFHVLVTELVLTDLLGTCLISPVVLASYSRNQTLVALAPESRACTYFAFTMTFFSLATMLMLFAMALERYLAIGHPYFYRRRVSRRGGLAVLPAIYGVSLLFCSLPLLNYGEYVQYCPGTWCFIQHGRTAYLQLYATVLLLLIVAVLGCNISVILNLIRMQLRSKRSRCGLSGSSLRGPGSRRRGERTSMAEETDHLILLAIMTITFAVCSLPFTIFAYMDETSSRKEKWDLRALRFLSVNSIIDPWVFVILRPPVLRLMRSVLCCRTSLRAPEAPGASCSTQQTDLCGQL
How it was run: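 CHO cells expressing rat EP2 receptor, seeded 1 × 10^5 cells/well and grown 2 days; washed, incubated 10 min at 37 °C in MEM with 2 µM diclofenac, then preincubated 10 min in assay medium with 1% BSA. Compound added, 10 min at 37 °C, stopped with ice-cold 10% trichloroacetic acid; cAMP measured by radioimmunoassay.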

[6] = biological target: Prostaglandin E2 receptor EP4 subtype (Rattus norvegicus, UniProt P43114); assay: Agonist activity at rat EP4 receptor expressed in CHO cells assessed as cAMP production after 10 mins by radioimmunoassay; type: functional, cell-based
Chain of Prostaglandin E2 receptor EP4 subtype (Rattus norvegicus, UniProt P43114) (P43114 whole entry): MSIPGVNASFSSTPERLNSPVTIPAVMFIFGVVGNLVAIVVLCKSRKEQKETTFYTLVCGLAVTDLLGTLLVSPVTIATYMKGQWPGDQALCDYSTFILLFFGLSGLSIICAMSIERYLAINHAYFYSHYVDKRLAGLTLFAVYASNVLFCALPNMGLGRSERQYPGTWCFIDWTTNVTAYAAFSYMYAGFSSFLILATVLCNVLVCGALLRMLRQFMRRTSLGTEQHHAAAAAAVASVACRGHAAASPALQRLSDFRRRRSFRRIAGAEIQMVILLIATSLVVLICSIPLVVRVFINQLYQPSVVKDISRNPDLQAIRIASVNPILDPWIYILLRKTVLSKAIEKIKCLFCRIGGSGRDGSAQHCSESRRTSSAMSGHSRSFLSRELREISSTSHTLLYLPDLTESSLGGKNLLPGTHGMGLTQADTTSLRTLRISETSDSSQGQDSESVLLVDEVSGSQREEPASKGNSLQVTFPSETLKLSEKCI

Rattus norvegicus [7] = assay: Induction of bone fracture healing in CrJ:CD(SD)IGS rat assessed as breaking strength of fractured fibulae at 3 ug/kg administered tropically as PLGA microsphere formulation measured after 17 days relative to control; type: functional
How it was run: (§1)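 Male Sprague–Dawley rats, 8 weeks old. Under sodium pentobarbital (30–50 mg/kg) the left fibula midshaft was exposed and cut. Compound in PLGA microspheres injected topically at the fracture. At 17 days fibulae removed for three-point destructive bending; breaking strength expressed as % of the mean of nonfractured fibulae from intact rats, with vehicle-treated fractured controls.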

Rattus norvegicus [8] = assay: Induction of bone fracture healing in CrJ:CD(SD)IGS rat assessed as breaking strength of fractured fibulae at 10 ug/kg administered tropically as PLGA microsphere formulation measured after 17 days relative to control; type: functional; how it was run: as §1
Rattus norvegicus [9] = assay: Induction of bone fracture healing in CrJ:CD(SD)IGS rat assessed as breaking strength of fractured fibulae at 30 ug/kg administered tropically as PLGA microsphere formulation measured after 17 days relative to control; type: functional; how it was run: as §1
Rattus norvegicus [10] = assay: Induction of bone fracture healing in CrJ:CD(SD)IGS rat assessed as breaking strength of fractured fibulae at 100 ug/kg administered tropically as PLGA microsphere formulation measured after 17 days relative to control; type: functional; how it was run: as §1
Rattus norvegicus [11] = assay: Induction of bone fracture healing in CrJ:CD(SD)IGS rat assessed as breaking strength of fractured fibulae at 300 ug/kg administered tropically as PLGA microsphere formulation measured after 17 days relative to control; type: functional; how it was run: as §1
Rattus norvegicus [12] = assay: Induction of bone fracture healing in CrJ:CD(SD)IGS rat assessed as breaking strength of fractured fibulae administered tropically as PLGA microsphere formulation measured after 17 days relative to control; type: functional, organism-based; how it was run: as §1
[13] = Drug release from PLGA microsphere assessed as compound remaining in microsphere at 100 ug/ml after 7 days in presence of 5% methanol; type: physicochemical; details: 168 h
[14] = Drug release from PLGA microsphere assessed as compound remaining in microsphere at 100 ug/ml after 14 days in presence of 5% methanol; type: physicochemical; details: 336 h
[15] = Drug release from PLGA microsphere assessed as compound remaining in microsphere at 100 ug/ml after 21 days in presence of 5% methanol; type: physicochemical; details: 504 h
[16] = Drug release from PLGA microsphere assessed as compound remaining in microsphere at 100 ug/ml after 28 days in presence of 5% methanol; type: physicochemical; details: 672 h
Rattus norvegicus [17] = assay: Toxicity in CrJ:CD(SD)IGS rat assessed as change in mean blood pressure at 300 ug/kg administered tropically as PLGA microsphere formulation; type: organism-based; details: in vivo, topical_or_ocular, 0.3 mg/kg
How it was run: (§2)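 Male Sprague–Dawley rats, 7–9 weeks old, anesthetized with urethane (1.5 g/kg, sc); compound given as PLGA microsphere formulation, with heart rate and mean blood pressure monitored.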

Rattus norvegicus [18] = assay: Toxicity in CrJ:CD(SD)IGS rat assessed as change in mean blood pressure at 1000 ug/kg administered tropically as PLGA microsphere formulation; type: organism-based; details: in vivo, topical_or_ocular, 1 mg/kg; how it was run: as §2
Rattus norvegicus [19] = assay: Toxicity in CrJ:CD(SD)IGS rat assessed as change in mean blood pressure at 3000 ug/kg administered tropically as PLGA microsphere formulation; type: organism-based; details: in vivo, topical_or_ocular, 3 mg/kg; how it was run: as §2
Rattus norvegicus [20] = assay: Toxicity in CrJ:CD(SD)IGS rat assessed as change in heart rate at 300 ug/kg, administered tropically as PLGA microsphere formulation; type: organism-based; details: in vivo, topical_or_ocular, 0.3 mg/kg; how it was run: as §2
Rattus norvegicus [21] = assay: Toxicity in CrJ:CD(SD)IGS rat assessed as change in heart rate at 1000 ug/kg, administered tropically as PLGA microsphere formulation; type: organism-based; details: in vivo, topical_or_ocular, 1 mg/kg; how it was run: as §2
Rattus norvegicus [22] = assay: Toxicity in CrJ:CD(SD)IGS rat assessed as change in heart rate at 3000 ug/kg, administered tropically as PLGA microsphere formulation; type: organism-based; details: in vivo, topical_or_ocular, 3 mg/kg; how it was run: as §2
[23] = Drug release from PLGA microsphere assessed as compound remaining in microsphere at 100 ug/ml after 7 days; type: physicochemical; details: 168 h
[24] = Drug release from PLGA microsphere assessed as compound remaining in microsphere at 100 ug/ml after 14 days; type: physicochemical; details: 336 h
[25] = Drug release from PLGA microsphere assessed as compound remaining in microsphere at 100 ug/ml after 21 days; type: physicochemical; details: 504 h
[26] = Drug release from PLGA microsphere assessed as compound remaining in microsphere at 100 ug/ml after 28 days; type: physicochemical; details: 672 h

Row | Ki [1] [nM] | Ki [2] [nM] | Ki [3] [nM] | Ki [4] [nM] | EC50 [6] [nM] | SMILES | Activity (Rattus norvegicus [9]) [%] | Activity (Rattus norvegicus [10]) [%] | Activity (Rattus norvegicus [11]) [%] | Activity (Rattus norvegicus [12]) | also measured
1 | 1300 | 21 | > 10000 | 0.21 | 8.8 | Cc1ccc2oc(-c3cccc(C[C@H](O)/C=C/[C@H]4CCC(=O)N4CCSc4nc(C(=O)O)cs4)c3)nc2c1 | 98.1 | 136 | 144.3 | Dose-dependent effect | EC50 [5]: > 10000 nM; Activity (Rattus norvegicus [7]): 77.7%; Activity (Rattus norvegicus [8]): 87.7%; Activity [13]: 99.6%; Activity [14]: 93.1%; Activity [15]: 85.2%; Activity [16]: 79.3%
2 | > 10000 | 2000 | > 10000 | 0.1 | 7 | O=C(O)CCCSCCN1C(=O)CC[C@@H]1/C=C/[C@@H](O)Cc1cccc(-c2cc3ccccc3o2)c1 | 95.4 | 136.3 | 154 | Dose-dependent effect | Activity (Rattus norvegicus [17]): 98.4%; Activity (Rattus norvegicus [18]): 98.2%; Activity (Rattus norvegicus [19]): 97.3%; Activity (Rattus norvegicus [20]): 106.3%; Activity (Rattus norvegicus [21]): 104.6%; Activity (Rattus norvegicus [22]): 111.4%; Activity [23]: 94.8%; Activity [24]: 91.1%; Activity [25]: 83.5%; Activity [26]: 46.3%
